# Measured values pooled from the literature.
# Protocols differ between the studies behind these lines.
# Target: Aurora kinase A (AURKA, Homo sapiens, UniProt O14965)
# Residues used in one study (O14965 1-403): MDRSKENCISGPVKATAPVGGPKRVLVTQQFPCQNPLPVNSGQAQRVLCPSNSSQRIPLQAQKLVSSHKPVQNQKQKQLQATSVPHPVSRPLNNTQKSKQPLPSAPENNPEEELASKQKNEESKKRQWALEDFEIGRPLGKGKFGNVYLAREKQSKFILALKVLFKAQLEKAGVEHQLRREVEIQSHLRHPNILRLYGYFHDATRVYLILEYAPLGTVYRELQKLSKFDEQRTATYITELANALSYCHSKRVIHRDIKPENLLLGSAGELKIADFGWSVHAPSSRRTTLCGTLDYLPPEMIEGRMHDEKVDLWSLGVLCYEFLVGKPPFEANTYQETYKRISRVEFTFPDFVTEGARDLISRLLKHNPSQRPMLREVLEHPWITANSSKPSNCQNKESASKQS
Compound,observed,mode,technique,tested at,endpoint,result
Cc1c(NC(=O)c2cc(C(N)=O)nc3cc(F)ccc23)c(C(F)(F)F)nn1Cc1ccc(C#N)cc1,cell-free assay,,competition with immobilised ligand,1 µM,remaining binding,89%
CNC(=O)c1cc(Oc2ccc(NC(=O)Nc3ccc(Cl)c(C(F)(F)F)c3)cc2)ccn1,enzyme activity,inhibitor,,0.3 µM,inhibition,16%
Cc1sc(C(=O)NC2COC2)cc1-n1cc(NC(=O)Nc2c(F)cccc2Cl)cn1,enzyme activity,inhibitor,,10 µM,remaining activity,88.4%
CCN(CC)CCNC(=O)c1c(C)[nH]c(/C=C2\C(=O)Nc3ccc(F)cc32)c1C,enzyme activity,inhibitor,,0.1 µM,remaining activity,83%
O=C1Nc2ccc(Cl)cc2C1=Cc1cc(Cl)c(O)c(Cl)c1,cell-free assay,,,0.5 µM,remaining signal,64.2%
Cc1nc(Cc2cccc(C(F)(F)F)c2)sc1-c1ccc(C(N)=O)nc1,cell-free assay,,competition with immobilised ligand,1 µM,remaining binding,100%
FC(F)c1nc2ccccc2n1-c1nc(N2CCOCC2)nc(N2CCOCC2)n1,enzyme activity,inhibitor,,10 µM,remaining activity,99%
Cc1ccc(NC(=O)c2ccc(C)c(C(F)(F)F)c2)cc1C#Cc1nn(C2CCC(O)CC2)c2ncnc(N)c12 (centres unmarked),cell-free assay,,,10 µM,remaining signal,64%
CC(C)(C)c1nc2c(s1)c1nc(N)ncc1c1ccc(NS(=O)(=O)c3c(F)cccc3F)c(F)c12,enzyme activity,inhibitor,radiometric,1 µM,remaining activity,103%
C[C@@H]1CCN(C(=O)CC#N)C[C@@H]1N(C)c1ncnc2[nH]ccc12,cell-free assay,inhibitor,,0.5 µM,remaining signal,84.1%
COc1cc(Nc2cnc(C#N)c(O[C@H](C)CN(C)C)n2)ncc1-c1cnn(C)c1,enzyme activity,inhibitor,radiometric,1 µM,remaining activity,84%
CN(c1ccnc(CNc2nc(Nc3ccc4c(c3)CC(=O)N4)ncc2C(F)(F)F)n1)S(C)(=O)=O,cell-free assay,,competition with immobilised ligand,1 µM,remaining binding,14%
Cc1ccc(C(=O)NCc2ccsc2)cc1C#Cc1cn(C(C)C)c2ncnc(N)c12,enzyme activity,inhibitor,,1 µM,activity vs control,50%
N#CC1(c2ccccn2)CCN(Cc2cc(C(=O)N3CCCC3)c(=O)n3ccccc23)CC1,cell-free assay,,competition with immobilised ligand,1 µM,remaining binding,90%
CSc1nc(C)c(-c2ccnc(Nc3ccc(N4CCOCC4)cc3)c2)[nH]1,enzyme activity,inhibitor,,10 µM,inhibition,40.6%
Cc1c[nH]c2nccc(Oc3c(F)cc(Nc4cc(Cl)nc(N)n4)cc3F)c12,cell-free assay,,competition with immobilised ligand,0.1 µM,remaining binding,94%
CC/C(=N\NC(=O)NCc1cccc(O)c1)c1ccc(O)c(C)c1O,enzyme activity,inhibitor,,0.1 µM,inhibition,5.9%
Cc1ccc(Nc2nccc(N(C)c3ccc4c(C)n(C)nc4c3)n2)cc1S(N)(=O)=O,enzyme activity,inhibitor,,0.3 µM,inhibition,73%
CC(C)(O)[C@H]1CC[C@H](Nc2ccc3ncc(-c4cccc(C(F)(F)F)c4)n3n2)CC1,enzyme activity,inhibitor,,1 µM,remaining activity,96.1%
COc1cc(-c2cn(C3CCc4c(F)cccc4N(CC(F)(F)F)C3=O)nn2)ccc1-n1cnc(C)c1 (centres unmarked),cell-free assay,,competition with immobilised ligand,1 µM,remaining binding,100%
Oc1cccc(-c2nc(N3CCOCC3)c3oc4ncccc4c3n2)c1,enzyme activity,inhibitor,,10 µM,remaining activity,92%
O=C(CSc1nc2nccnc2c(=O)n1CCc1ccccc1)Nc1nccs1,enzyme activity,inhibitor,,10 µM,inhibition,1%
Cc1[nH]c(/C=C2\C(=O)Nc3ccc(F)cc32)c(C)c1C(=O)N[C@H]1CCN(C(=O)N(C)C)C1,enzyme activity,inhibitor,,1 µM,remaining activity,35%
CNC(=O)Nc1ccc2c(c1)CC[C@@]21OC(=O)N(CC(=O)N(Cc2ccc(F)cc2)[C@@H](C)C(F)(F)F)C1=O,cell-free assay,,competition with immobilised ligand,1 µM,remaining binding,80%
Cc1cnc(NC2CCOCC2)nc1-n1cnc(C(=O)NC(CN)c2cc(F)cc(Cl)c2)c1 (centres unmarked),enzyme activity,inhibitor,radiometric,1 µM,remaining activity,48%
Cc1ccc(C(=O)Nc2ccc(CN3CCN(C)CC3)c(C(F)(F)F)c2)cc1C#Cc1cnc2cccnn12,enzyme activity,inhibitor,,23.5 nM,remaining activity,97%
O=C(Nc1cnn(-c2csc(C(=O)NC3COC3)c2)c1)Nc1ccccc1Cl,enzyme activity,inhibitor,,5 µM,remaining activity,105%
COc1cc2ncnc(Nc3ccc(Oc4ccccc4)c(C)c3C)c2cc1OC,enzyme activity,inhibitor,,1 µM,inhibition,13%
O=C(Nc1cnc(Oc2ccc(F)cc2)nc1)N1CCc2ncccc2[C@@H]1c1ccc(F)cc1,cell-free assay,,competition with immobilised ligand,1 µM,remaining binding,100%
CCN(CC)CCNC(=O)c1c(C)[nH]c(/C=C2\C(=O)Nc3ccc(F)cc32)c1C,enzyme activity,inhibitor,,0.3 µM,inhibition,28%
Nc1ncnc2occ(-c3ccc(NC(=O)Nc4cc(C(F)(F)F)ccc4F)cc3)c12,enzyme activity,inhibitor,,20 µM,remaining activity,0.1%
COc1cc(Cl)c(C(=O)N[C@@H](CN[C@H]2CC[C@@H](N)CC2)Cc2ccc(C#N)cc2)cc1-c1ccc(CN[C@H](C)c2ccc(C)cc2)o1,enzyme activity,inhibitor,,1 µM,remaining activity,98%
